Key:
[1] = biological target: Glutamate receptor ionotropic, kainate; test: Binding affinity against Ionotropic glutamate receptor kainate using [3H]-Kainic acid 19755 radioligand; format: protein-complex assay
Outline: (§1)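 Displacement of radioligand binding in rat cortical tissue: [3H]AMPA for AMPA sites, [3H]kainic acid for kainate sites. Assays run in triplicate unless otherwise indicated; some IC50 values come from a single assay.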

[2] = biological target: Glutamate receptor ionotropic, kainate; test: Antagonism at Ionotropic glutamate receptor kainate by inhibition of depolarizations induced by 10 uM kainic acid in rat cortical slice preparation.; format: functional
[3] = biological target: T1, Glutamate receptor ionotropic, AMPA (Rattus norvegicus, UniProt P19490+P19491+P19492+P19493); test: Antagonism at AMPA receptor by inhibition of depolarizations induced by 40 uM AMPA in rat cortical slice preparation.; format: functional
[4] = biological target: Glutamate NMDA receptor; test: Affinity of [3H]-CGS- 19755 radioligand to rat N-methyl-D-aspartate (NMDA) receptor; format: protein-complex assay
[5] = biological target: T1, Glutamate receptor ionotropic, AMPA; test: (§2) Binding affinity against Ionotropic glutamate receptor AMPA using [3H]AMPA 19755 radioligand; format: protein-complex assay
[6] = biological target: Glutamate NMDA receptor; test: Antagonism at NMDA receptor by inhibition of depolarizations induced by 40 uM NMDA in rat cortical slice preparation.; format: functional
[7] = biological target: Glutamate NMDA receptor (Rattus norvegicus) (UniProt P35439+Q00959+Q00960+Q00961+Q62645+Q8VHN2+Q9R1M7); test: Compound was tested for NMDA receptor antagonistic activity by measuring its ability to inhibit depolarizations induced by 40 uM NMDA in rat cortical slice preparation at 100 uM; format: functional
[8] = biological target: Glutamate NMDA receptor; test: Compound was tested for NMDA receptor antagonistic activity by measuring its ability to inhibit depolarizations induced by 40 uM NMDA in rat cortical slice preparation.; format: functional
[9] = biological target: T1, Glutamate receptor ionotropic, AMPA; test: Compound was tested for Ionotropic glutamate receptor AMPA antagonistic activity by measuring its ability to inhibit depolarizations induced by 40 uM AMPA in rat cortical slice preparation.; format: functional
[10] = biological target: Glutamate receptor ionotropic, kainate; test: Compound was tested for Ionotropic glutamate receptor kainate antagonistic activity by measuring its ability to inhibit depolarizations induced by 10 uM kainic acid in rat cortical slice preparation.; format: functional
[11] = tested on: Mus musculus; test: Effective dose to block maximal electroshock-induced convulsions in mice, administered intraperitoneally; format: functional; conditions: ip
[12] = tested on: Mus musculus; test: Minimum effective dose to block the lethality induced by 200 mg/kg ip dose of NMDA; format: functional; conditions: route intraperitoneal
Outline: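 Mice dosed ip 30 min before a 200 mg/kg ip NMDA challenge. Minimum effective dose is the lowest dose giving greater than 50% protection from lethality among all mice tested.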

[13] = tested on: Mus musculus; test: (§3) Effective dose to produce neurological impairments in mice using the horizontal screen assay, administered intraperitoneally; format: functional; conditions: ip
Outline: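 Mice dosed intraperitoneally 30 min before testing were placed on a horizontal screen, which was then turned upside down. Unimpaired mice climb back to the top within 2 min; failure indicates neurological impairment. This was done before MES testing.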

[14] = tested on: Mus musculus; test: Effective dose to block ATPA-induced muscle rigidity in mice at a dose of 30 mg/kg administered intraperitoneally; conditions: ip
[15] = biological target: T2, Glutamate receptor ionotropic, AMPA (Rattus norvegicus) (UniProt P19491+P19492+P19493+P19490); test: as §2; format: protein-complex assay; conditions: concentration not given here; outline: as §1
[16] = biological target: T2, Glutamate receptor ionotropic, AMPA (Rattus norvegicus); test: Compound was tested for AMPA receptor antagonistic activity by measuring its ability to inhibit depolarizations induced by 40 uM AMPA in rat cortical slice preparation at 100 uM; format: functional
[17] = tested on: Mus musculus; test: as §3; format: functional; conditions: ip; remark: listed apart in the source
Outline: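 Mice dosed ip 30 min beforehand are placed on a horizontal screen, which is then turned upside down. Unimpaired mice climb back to the top within 2 min.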

[18] = biological target: Glutamate receptor ionotropic, AMPA (Rattus norvegicus, UniProt P19491+P19492+P19493+P19490); test: Compound was tested for AMPA receptor antagonistic activity by measuring its ability to inhibit depolarizations induced by 40 uM AMPA in rat cortical slice preparation; agonist; format: functional
Glutamate receptor ionotropic, AMPA (Rattus norvegicus, UniProt P19491+P19492+P19493+P19490), sequence (P19491 whole entry): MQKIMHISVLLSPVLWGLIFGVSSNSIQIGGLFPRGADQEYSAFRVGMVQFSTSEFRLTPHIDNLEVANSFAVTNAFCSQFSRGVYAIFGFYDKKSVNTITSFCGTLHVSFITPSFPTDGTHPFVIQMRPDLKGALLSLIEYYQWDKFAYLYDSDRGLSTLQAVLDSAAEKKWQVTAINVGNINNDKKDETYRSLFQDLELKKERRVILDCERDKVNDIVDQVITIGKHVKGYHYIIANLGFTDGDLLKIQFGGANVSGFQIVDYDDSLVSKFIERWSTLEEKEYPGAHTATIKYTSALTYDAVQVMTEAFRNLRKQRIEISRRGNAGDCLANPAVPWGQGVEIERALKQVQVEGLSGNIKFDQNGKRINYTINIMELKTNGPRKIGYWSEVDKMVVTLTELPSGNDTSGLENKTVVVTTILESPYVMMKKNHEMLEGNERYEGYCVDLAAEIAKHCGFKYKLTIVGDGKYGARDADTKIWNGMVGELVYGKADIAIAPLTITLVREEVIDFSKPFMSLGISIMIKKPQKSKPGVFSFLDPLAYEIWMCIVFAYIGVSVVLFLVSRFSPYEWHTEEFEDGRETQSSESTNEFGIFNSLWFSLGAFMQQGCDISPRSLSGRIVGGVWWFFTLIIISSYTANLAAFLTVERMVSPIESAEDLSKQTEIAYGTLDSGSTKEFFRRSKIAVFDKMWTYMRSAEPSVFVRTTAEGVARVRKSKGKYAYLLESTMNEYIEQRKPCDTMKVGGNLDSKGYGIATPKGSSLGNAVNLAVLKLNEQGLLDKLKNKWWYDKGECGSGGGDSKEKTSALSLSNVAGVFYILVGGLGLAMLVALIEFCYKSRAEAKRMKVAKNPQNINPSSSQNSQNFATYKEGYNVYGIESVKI
Glutamate receptor ionotropic, AMPA (Rattus norvegicus, UniProt P19491+P19492+P19493+P19490), sequence (P19492 whole entry): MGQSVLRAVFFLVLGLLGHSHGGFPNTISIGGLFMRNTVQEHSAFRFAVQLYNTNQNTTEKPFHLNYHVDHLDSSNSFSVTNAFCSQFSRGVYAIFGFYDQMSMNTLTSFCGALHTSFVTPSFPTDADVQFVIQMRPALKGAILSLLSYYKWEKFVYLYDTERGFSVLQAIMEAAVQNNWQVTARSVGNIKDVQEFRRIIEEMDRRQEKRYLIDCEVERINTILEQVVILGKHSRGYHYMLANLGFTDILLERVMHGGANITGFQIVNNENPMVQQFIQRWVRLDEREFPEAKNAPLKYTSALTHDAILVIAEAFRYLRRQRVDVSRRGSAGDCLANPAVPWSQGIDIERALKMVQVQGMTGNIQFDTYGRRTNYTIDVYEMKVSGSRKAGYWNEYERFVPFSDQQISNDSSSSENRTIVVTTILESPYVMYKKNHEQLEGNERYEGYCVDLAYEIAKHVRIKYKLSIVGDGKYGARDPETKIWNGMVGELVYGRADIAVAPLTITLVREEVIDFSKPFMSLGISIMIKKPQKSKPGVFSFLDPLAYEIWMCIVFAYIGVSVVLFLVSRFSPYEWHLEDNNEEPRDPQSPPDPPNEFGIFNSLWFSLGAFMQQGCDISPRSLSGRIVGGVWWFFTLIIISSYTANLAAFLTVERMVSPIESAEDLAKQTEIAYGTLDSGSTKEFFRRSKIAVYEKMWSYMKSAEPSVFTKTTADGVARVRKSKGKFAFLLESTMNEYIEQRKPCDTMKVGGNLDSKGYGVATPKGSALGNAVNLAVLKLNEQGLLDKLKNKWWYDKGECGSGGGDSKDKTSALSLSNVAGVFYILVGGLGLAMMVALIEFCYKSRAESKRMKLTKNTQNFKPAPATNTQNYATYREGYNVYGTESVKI
Glutamate receptor ionotropic, AMPA (Rattus norvegicus, UniProt P19491+P19492+P19493+P19490), sequence (P19493 whole entry): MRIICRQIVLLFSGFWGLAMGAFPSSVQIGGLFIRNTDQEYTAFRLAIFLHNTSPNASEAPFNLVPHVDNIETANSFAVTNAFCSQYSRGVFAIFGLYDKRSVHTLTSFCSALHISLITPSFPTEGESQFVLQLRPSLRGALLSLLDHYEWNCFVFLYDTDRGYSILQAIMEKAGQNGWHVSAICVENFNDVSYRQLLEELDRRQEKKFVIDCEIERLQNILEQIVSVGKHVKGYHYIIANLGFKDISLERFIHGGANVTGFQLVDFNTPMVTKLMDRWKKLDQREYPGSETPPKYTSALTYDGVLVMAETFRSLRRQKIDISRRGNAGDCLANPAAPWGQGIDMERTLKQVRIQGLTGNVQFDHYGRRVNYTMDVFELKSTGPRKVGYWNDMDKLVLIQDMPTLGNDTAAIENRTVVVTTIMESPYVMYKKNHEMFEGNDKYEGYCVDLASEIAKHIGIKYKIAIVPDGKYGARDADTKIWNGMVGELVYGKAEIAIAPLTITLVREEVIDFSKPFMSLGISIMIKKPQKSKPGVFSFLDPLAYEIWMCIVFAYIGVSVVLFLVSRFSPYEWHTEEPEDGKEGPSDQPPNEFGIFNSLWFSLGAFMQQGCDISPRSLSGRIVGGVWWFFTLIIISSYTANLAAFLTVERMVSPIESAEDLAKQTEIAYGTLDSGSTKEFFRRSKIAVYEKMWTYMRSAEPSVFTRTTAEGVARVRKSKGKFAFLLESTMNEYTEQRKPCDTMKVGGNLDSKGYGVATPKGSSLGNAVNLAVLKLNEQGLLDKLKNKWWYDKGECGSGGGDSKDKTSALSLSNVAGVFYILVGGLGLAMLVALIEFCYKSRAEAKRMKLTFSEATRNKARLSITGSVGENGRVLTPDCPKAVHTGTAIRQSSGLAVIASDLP
Glutamate receptor ionotropic, AMPA (Rattus norvegicus, UniProt P19491+P19492+P19493+P19490), sequence (P19490 whole entry): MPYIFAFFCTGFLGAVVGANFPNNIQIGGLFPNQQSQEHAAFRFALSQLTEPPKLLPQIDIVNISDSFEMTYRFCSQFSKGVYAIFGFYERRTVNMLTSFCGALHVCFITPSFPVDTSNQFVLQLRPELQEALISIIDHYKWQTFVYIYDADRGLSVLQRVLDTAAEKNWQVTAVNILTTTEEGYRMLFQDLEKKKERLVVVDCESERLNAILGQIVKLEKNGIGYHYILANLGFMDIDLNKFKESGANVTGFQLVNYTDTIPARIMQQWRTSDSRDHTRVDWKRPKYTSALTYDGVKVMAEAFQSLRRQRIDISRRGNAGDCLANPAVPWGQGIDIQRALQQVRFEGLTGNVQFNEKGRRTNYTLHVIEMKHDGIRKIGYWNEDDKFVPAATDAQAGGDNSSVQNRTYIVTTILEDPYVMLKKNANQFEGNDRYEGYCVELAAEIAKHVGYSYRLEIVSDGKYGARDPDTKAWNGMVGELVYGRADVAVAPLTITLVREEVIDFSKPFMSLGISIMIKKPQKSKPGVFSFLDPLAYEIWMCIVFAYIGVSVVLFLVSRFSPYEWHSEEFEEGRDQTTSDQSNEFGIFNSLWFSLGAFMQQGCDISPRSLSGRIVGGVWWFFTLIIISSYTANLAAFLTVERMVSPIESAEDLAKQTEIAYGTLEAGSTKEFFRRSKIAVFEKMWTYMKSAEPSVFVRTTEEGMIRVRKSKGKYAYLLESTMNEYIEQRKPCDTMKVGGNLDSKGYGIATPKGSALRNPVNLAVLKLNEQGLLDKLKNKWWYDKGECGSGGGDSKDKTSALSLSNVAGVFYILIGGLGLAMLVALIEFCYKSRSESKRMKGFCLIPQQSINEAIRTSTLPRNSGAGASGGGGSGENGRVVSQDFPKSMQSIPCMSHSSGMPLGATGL

Compound | IC50 [1] [µM] | IC50 [2] [µM] | IC50 [3] [µM] | IC50 [4] [µM] | IC50 [5] [µM] | IC50 [6] [µM] | other results
O=C(O)[C@@H]1C[C@H]2C[C@@H](CCc3nn[nH]n3)CC[C@H]2CN1 | – | – | – | – | – | – | inhibition [7]: 60%
O=C(O)[C@@H]1C[C@H]2C[C@@H](OCc3nn[nH]n3)CC[C@H]2CN1 | – | – | – | – | – | – | ED50 [11]: 24.7 mg/kg; ED50 [12]: 80 mg/kg; ED50 [13]: 21 mg/kg; ED50 [14]: 30.6 mg/kg
O=C(O)[C@H]1C[C@@H]2C[C@H](CS(=O)(=O)c3nc[nH]n3)CC[C@@H]2CN1 | > 100 | – | – | 60.9 | 23.6 | – | –
CCOC(=O)[C@@H]1C[C@H]2C[C@@H](CCP(=O)(OCC)OCC)CC[C@H]2CN1C(=O)OC | – | > 100 | > 100 | > 100 | > 100 | > 100 | –
O=C(O)[C@@H]1C[C@H]2C[C@H](CCc3cc(O)no3)CC[C@H]2CN1 | > 100 | – | – | > 100 | > 100 | – | ED50 [11]: 31.1 mg/kg; ED50 [17]: > 100 mg/kg; ED50 [14]: 8.8 mg/kg
CCOC(=O)[C@@H]1C[C@H]2C[C@@H](CCC(=O)NS(=O)(=O)c3ccccc3)CC[C@H]2CN1C(=O)OC | > 100 | > 100 | > 100 | > 100 | > 100 | > 100 | –
O=C(O)[C@@H]1C[C@H]2C[C@@H](CS(=O)(=O)c3nnc[nH]3)CC[C@H]2CN1 (stereo in doubt; (-)36) | > 100 | – | – | > 100 | 0.6 | – | –
O=C(O)[C@@H]1C[C@H]2C[C@@H](CS(=O)(=O)c3nnc[nH]3)CC[C@H]2CN1 (stereo in doubt; 36) | – | 10 | 2.16 | – | 1.7 | > 100 | ED50 [11]: 9.5 mg/kg; ED50 [13]: 25.2 mg/kg

More lines, main results first:

IC50 [1] [µM] | IC50 [2] [µM] | IC50 [3] [µM] | IC50 [4] [µM] | IC50 [5] [µM] | IC50 [6] [µM] | Compound | other results
> 100 | 100 | 31.4 | 61.8 | 11.6 | > 100 | O=C(O)[C@@H]1C[C@H]2C[C@@H](CCS(=O)(=O)O)CC[C@H]2CN1 | –
> 10 | – | – | > 10 | > 10 | – | O=C(O)[C@@H]1C[C@H]2C[C@@H](CSc3nc[nH]n3)CC[C@H]2CN1 | IC50 [8]: > 100 µM; IC50 [9]: 68.8 µM; IC50 [10]: > 100 µM
> 100 | > 100 | > 100 | > 100 | > 100 | > 100 | O=C(O)[C@@H]1C[C@H]2C[C@@H](CNc3nn[nH]n3)CC[C@H]2CN1 (racemic) | –
> 100 | > 100 | – | > 10 | – | > 100 | O=C(O)[C@@H]1C[C@H]2C[C@@H](Cn3nnc(S)n3)CC[C@H]2CN1 (racemic) | inhibition [15]: 57.9%; inhibition [16]: 55%
– | > 100 | > 100 | > 10 | > 10 | > 100 | O=C(O)[C@@H]1C[C@H]2C[C@H](CCP(=O)(O)O)CC[C@H]2CN1 | –
> 100 | 71 | 19 | > 100 | 72.6 | 84 | O=C(CC[C@H]1CC[C@H]2CN[C@H](C(=O)O)C[C@H]2C1)Nc1nn[nH]n1 | –
> 100 | > 100 | > 100 | > 100 | > 100 | > 100 | CCOC(=O)[C@@H]1C[C@H]2C[C@@H](CCC(=O)NS(C)(=O)=O)CC[C@H]2CN1C(=O)OC | –
16.7 | – | – | > 10 | 12.9 | – | O=C(O)[C@@H]1C[C@H]2C[C@@H](Cn3nnnc3S)CC[C@H]2CN1 (racemic) | IC50 [18]: Agonist
